Legend:
[1] = target: Atypical kinase COQ8A, mitochondrial (Homo sapiens) (UniProt Q8NI60); assay: Inhibition of full length human ADCK3 expressed in bacterial system assessed as enzyme activity at 10 uM by KINOMEScan assay; parameters: scale not given: the % may be the effect or the level left
Outline: (§1)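 Commercial KINOMEscan binding panel of 100 kinases, test compound at 10 μM. Results are primary-screen binding interactions expressed as % Ctrl = (test compound signal − positive control signal)/(negative control signal − positive control signal) × 100. Lower % Ctrl means stronger binding.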

[2] = target: Tyrosine-protein kinase receptor UFO (Homo sapiens) (UniProt P30530); assay: Inhibition of human AXL (497 to 821 amino acid residues) assessed as enzyme activity at 10 uM by KINOMEScan assay expressed in bacterial system assessed as enzyme activity at 10 uM by KINOMEScan assay; parameters: scale not given: the % may be the effect or the level left
Outline: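 Commercial KINOMEscan binding screen across a 100-kinase panel, test compound at 10 μM. Primary-screen binding interactions reported as % Ctrl = (test compound signal − positive control signal)/(negative control signal − positive control signal) × 100. Lower values indicate stronger hits.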

[3] = target: Cyclin-dependent kinase 2 (Homo sapiens) (UniProt P24941); assay: Inhibition of full length human CDK2 expressed in bacterial system assessed as enzyme activity at 10 uM by KINOMEScan assay; parameters: scale not given: the % may be the effect or the level left
Outline: (§2)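 Competition binding screen on a 100-kinase KINOMEscan panel, compound tested at a single 10 μM concentration. Primary binding read-out expressed as % Ctrl = (test compound signal − positive control signal)/(negative control signal − positive control signal) × 100, with lower values meaning stronger binding.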

[4] = target: Cyclin-dependent kinase 3 (Homo sapiens) (UniProt Q00526); assay: Inhibition of full length human CDK3 expressed in bacterial system assessed as enzyme activity at 10 uM by KINOMEScan assay; parameters: scale not given: the % may be the effect or the level left; outline: as §2
[5] = target: Cyclin-dependent kinase 9 (Homo sapiens) (UniProt P50750); assay: Inhibition of full length human CDK9 expressed in bacterial system assessed as enzyme activity at 10 uM by KINOMEScan assay; parameters: scale not given: the % may be the effect or the level left; outline: as §1
[6] = target: Serine/threonine-protein kinase DCLK1 (Homo sapiens) (UniProt O15075); assay: Inhibition of human DCAMKL1 (270 to 662 amino acid residues) assessed as enzyme activity at 10 uM by KINOMEScan assay; parameters: scale not given: the % may be the effect or the level left; outline: as §2
[7] = target: Dual specificity tyrosine-phosphorylation-regulated kinase 1B (Homo sapiens) (UniProt Q9Y463); assay: Inhibition of full length human DYRK1B expressed in bacterial system assessed as enzyme activity at 10 uM by KINOMEScan assay; parameters: scale not given: the % may be the effect or the level left; outline: as §2
[8] = target: Focal adhesion kinase 1 (Homo sapiens) (UniProt Q05397); assay: Inhibition of human FAK (402 to 696 amino acid residues) assessed as enzyme activity at 10 uM by KINOMEScan assay expressed in bacterial system assessed as enzyme activity at 10 uM by KINOMEScan assay; parameters: scale not given: the % may be the effect or the level left; outline: as §2
[9] = target: Fibroblast growth factor receptor 2 (Homo sapiens) (UniProt P21802); assay: Inhibition of human FGFR2 (457 to 769 amino acid residues) assessed as enzyme activity at 10 uM by KINOMEScan assay expressed in bacterial system assessed as enzyme activity at 10 uM by KINOMEScan assay; parameters: scale not given: the % may be the effect or the level left; outline: as §1
[10] = target: Inhibitor of nuclear factor kappa-B kinase subunit alpha (Homo sapiens) (UniProt O15111); assay: Inhibition of full length human IKK-alpha assessed as enzyme activity at 10 uM by KINOMEScan assay; parameters: scale not given: the % may be the effect or the level left; outline: as §2
[11] = target: Mitogen-activated protein kinase 8 (Homo sapiens) (UniProt P45983); assay: Inhibition of full length human JNK1 assessed as enzyme activity at 10 uM by KINOMEScan assay; parameters: scale not given: the % may be the effect or the level left; outline: as §2
[12] = system: Mast/stem cell growth factor receptor Kit (Homo sapiens), P10721 [V559D,T670I]; assay: Inhibition of human KIT V559D/T670I mutant (545 to 952 amino acid residues) expressed in bacterial system assessed as enzyme activity at 10 uM by KINOMEScan assay; parameters: scale not given: the % may be the effect or the level left; outline: as §1
[13] = target: Serine/threonine-protein kinase STK11 (Homo sapiens) (UniProt Q15831); assay: Inhibition of full length human LKB1 expressed in bacterial system assessed as enzyme activity at 10 uM by KINOMEScan assay; parameters: scale not given: the % may be the effect or the level left; outline: as §1
[14] = target: MAP kinase-interacting serine/threonine-protein kinase 2 (Homo sapiens) (UniProt Q9HBH9); assay: Inhibition of human MKNK2 (63 to 388 amino acid residues) assessed as enzyme activity at 10 uM by KINOMEScan assay; parameters: scale not given: the % may be the effect or the level left; outline: as §2
[15] = target: Serine/threonine-protein kinase PAK 4 (Homo sapiens) (UniProt O96013); assay: Inhibition of human PAK4 (144 to 438 amino acid residues) expressed in bacterial system assessed as enzyme activity at 10 uM by KINOMEScan assay; parameters: scale not given: the % may be the effect or the level left
Outline: (§3)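 Single-concentration competition binding screen (KINOMEscan) across a 100-kinase panel at 10 μM. Primary binding read-out is reported as % of control: (test signal − positive-control signal)/(negative-control signal − positive-control signal) × 100. Lower values indicate stronger binding.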

[16] = target: Phosphatidylinositol 4-phosphate 3-kinase C2 domain-containing subunit beta (Homo sapiens) (UniProt O00750); assay: Inhibition of human PIK3C2B (1 to 1634 amino acid residues) assessed as enzyme activity at 10 uM by KINOMEScan assay; parameters: scale not given: the % may be the effect or the level left; outline: as §1
[17] = target: Phosphatidylinositol 4,5-bisphosphate 3-kinase catalytic subunit gamma isoform (Homo sapiens) (UniProt P48736); assay: Inhibition of human PIK3CG (144 to 1102 amino acid residues) assessed as enzyme activity at 10 uM by KINOMEScan assay; parameters: scale not given: the % may be the effect or the level left; outline: as §3
[18] = target: T1, Serine/threonine-protein kinase pim-1 (Homo sapiens, UniProt P11309); assay: Inhibition of human PIM1 (15 to 313 amino acid residues) expressed in bacterial system assessed as enzyme activity at 10 uM by KINOMEScan assay; parameters: scale not given: the % may be the effect or the level left; outline: as §3
[19] = target: Proto-oncogene tyrosine-protein kinase Src (Homo sapiens) (UniProt P12931); assay: Inhibition of human SRC (240 to 536 amino acid residues) expressed in bacterial system assessed as enzyme activity at 10 uM by KINOMEScan assay; parameters: scale not given: the % may be the effect or the level left; outline: as §3
[20] = target: TGF-beta receptor type-1 (Homo sapiens) (UniProt P36897); assay: Inhibition of human TGFBR1 (179 to 503 amino acid residues) expressed in bacterial system assessed as enzyme activity at 10 uM by KINOMEScan assay; parameters: scale not given: the % may be the effect or the level left; outline: as §1
[21] = target: High affinity nerve growth factor receptor (Homo sapiens) (UniProt P04629); assay: Inhibition of human TRKA (475 to 790 amino acid residues) assessed as enzyme activity at 10 uM by KINOMEScan assay; parameters: scale not given: the % may be the effect or the level left; outline: as §1
[22] = target: Tyrosine-protein kinase ZAP-70 (Homo sapiens) (UniProt P43403); assay: Inhibition of human ZAP70 (20 to 299 amino acid residues) assessed as enzyme activity at 10 uM by KINOMEScan assay; parameters: scale not given: the % may be the effect or the level left; outline: as §1
[23] = target: Casein kinase II (Homo sapiens) (UniProt P67870+P68400+P19784); assay: Share of MOE computational kinase hits for CK2
[24] = target: T1, Serine/threonine-protein kinase pim-1; assay: Share of MOE computational kinase hits for Pim family

SMILES: O=C1C2=C(C(=O)c3c(O)ccc(O)c31)[C@@H](O)[C@@H](O)[C@@H](O)C2
- Activity [1]: 100%
- Activity [2]: 100%
- Activity [3]: 92%
- Activity [4]: 88%
- Activity [5]: 100%
- Activity [6]: 90%
- Activity [7]: 53%
- Activity [8]: 95%
- Activity [9]: 100%
- Activity [10]: 87%
- Activity [11]: 96%
- Activity [12]: 86%
- Activity [13]: 100%
- Activity [14]: 98%
- Activity [15]: 91%
- Activity [16]: 100%
- Activity [17]: 68%
- Activity [18]: 34%
- Activity [19]: 91%
- Activity [20]: 100%
- Activity [21]: 78%
- Activity [22]: 100%
- % of MOE kinase hits [23]: 43%
- % of MOE kinase hits [24]: 29%
